Source: PubChem (several laboratories)
A selection: hits, their analogues and other compounds. The true share with any hit is near 1.7%.
EP2 antag – human EP2 receptor antagonists, primary screen, TR-FRET cAMP, C6 glioma cells; Prostaglandin E2 receptor EP2 subtype (Homo sapiens), P43116; C6 glioma cells expressing human EP2; cells stimulated with saturating PGE2; AID 1422, 2008; inhibition, % at 25 µM; 260,000 tested, 0.52% active;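 active = percent inhibition above 40 after rounding to a whole number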;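 note: rat C6 glioma host cells with rolipram phosphodiesterase inhibitor present; the protocol text gives 20 µM as final concentration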
Target sequence (P43116 whole entry, looked up): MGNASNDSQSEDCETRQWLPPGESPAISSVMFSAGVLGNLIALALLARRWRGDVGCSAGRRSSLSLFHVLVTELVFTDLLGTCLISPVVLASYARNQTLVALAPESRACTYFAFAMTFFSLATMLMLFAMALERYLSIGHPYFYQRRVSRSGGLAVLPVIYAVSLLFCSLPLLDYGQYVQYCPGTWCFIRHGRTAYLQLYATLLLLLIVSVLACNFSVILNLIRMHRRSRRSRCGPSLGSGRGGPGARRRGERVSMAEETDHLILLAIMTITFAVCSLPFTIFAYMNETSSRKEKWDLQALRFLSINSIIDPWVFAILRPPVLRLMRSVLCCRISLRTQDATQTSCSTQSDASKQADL
EP2 mod – EP2 receptor modulators, cAMP readout, primary screen, cell-based, HTRF cAMP, PGE2 stimulation | EP2-expressing cells, cAMP HTRF FRET, PGE2 co-stimulation | induction, % at 25 µM | AID 940, 2007 | 260,000 tested, 0.83% active;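 active = compounds whose cAMP rise, as percent of the full-agonist control response, exceeds 60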;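 note: rat C6 glioma line stably carrying human EP2 under a CMV promoter; the protocol text gives 20 µM as final concentration; 100% = response of wells given 1 µM PGE2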
Dynein cargo inh – inhibitors of GR-EGFP nuclear translocation, primary screen, dynein cargo transport inhibitor project, imaging, high-content, 3617.4 mouse cells; test concentration mostly 20 µM; stimulated with dexamethasone, 1 µM; stronger effect = lower value; z-score, hits read low; 220,000 tested, 0.47% active; AID 1381, 2008;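 active = plate z-score of nuclear minus cytoplasmic receptor signal below a set negative limit, without overly bright fluorescence or cell loss, cut at about -3.5 in these data, passing the limit was not always enough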;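 note: z-score of nuclear minus cytoplasmic ring GR-EGFP intensity difference per well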
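Also added: dexamethasone, 1.0 µM final. Medium: tet-free, stripped-serum medium. Detection: fixed, Hoechst-stained cells imaged at 10x for EGFP. Read-out: nuclear-to-cytoplasmic GR-EGFP distribution per well. Times: induction 48 h, compound 1 h, agonist 30 min.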
Hsp70 act – Hsp70 transcriptional activators, primary screen, cell-based, HeLa, Hsp70 promoter luciferase, luminescence, 10 µM; HeLa Hsp70 promoter luciferase reporter; scaled: vehicle 0, proteasome-inhibitor control 100%; activation, % at 10 µM; 200,000 tested, 0.04% active; AID 1203, 2008;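 active = activation above the mean across all tested compounds plus 3 SD, cutoff set per campaign, cut at about 5.5% in these data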;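 note: 100% = MG132 at 30 µM as the positive control and 0% = DMSO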
* marks the source's active call; other numbers are inactive results; . = not tested or not shown; ! = repeats disagree.

SMILES | EP2 antag | EP2 mod | Dynein cargo inh | Hsp70 act
COc1cccc2c(=S)c(CCC(C)=O)c(C)[nH]c12 | 7 | 63* | -0.4 | 0
Cc1occc1-c1nnc(SCC(=O)N2CCN(c3ccccc3F)CC2)n1C | 7 | 75*! | -0.49 | -1
Oc1cc(-c2ccccc2)c2ccccc2c1 | 7 | 61* | -0.95 | 0
COc1ccc(Nc2c(C)c(C)nc3ncnn23)c(OC)c1 | 10 | 2 | . | .
N#Cc1c(-c2ccc3c(c2)OCO3)cc(-c2ccc(F)cc2)nc1N | 22 | 61* | . | .
CCc1cc2ccccc2nc1SCC(=O)Nc1ccccc1C | 19 | 80* | . | .
C=C(C)CC(Nc1ccco1)c1ccccc1C (configuration not stated) | 5 | 61* | . | .
COc1ccc(C)cc1N(C(=O)Cc1cccs1)C(C(=O)NC1CCCC1)c1ccc(C)o1 (configuration not stated) | 11 | 75* | . | .
CC(NC(=O)c1cc(C(C)(C)C)nn1C)c1nc2ccccc2[nH]1 (configuration not stated) | 6 | 1 | . | .
N#C/C(=C\Nc1ccccc1O)c1nc2ccccc2o1 | 54* | -105 | -1.4 | 0
COc1ccc(C(CNS(=O)(=O)c2cn(C)nc2C)N2CCOCC2)cc1 (configuration not stated) | 7 | -3 | . | .
Cc1sc2nc(C)n(C3CCN(C(=O)c4cnn(C(C)C)c4)CC3)c(=O)c2c1C | 7 | 17 | . | .
CC(C)Cn1c(=O)[nH]c(=O)c2c(C(F)(F)F)cc(-c3ccccc3)nc21 | 5 | 66* | 0.9 | .
Cc1cccc(C2(c3cccc(C)c3)CC2C(=O)Nc2ccc([N+](=O)[O-])cc2O)c1 (configuration not stated) | 8 | 61* | 0.26 | 0
Cc1[nH]c2ccccc2c1/C=C/C(=O)c1ccccc1 | 2 | -14 | 1.3 | 0
CCOc1ccccc1NC(=O)CSc1nc(C2CC2)nc2sc(C)c(C)c12 | 9 | 61* | . | .
C[C@@H]1CN(Cc2ccco2)CCN1C(=O)c1nccc2ccccc12 | . | -14 | . | .
O=C(Nc1ccccc1N1CCCC1)c1cccnc1 | 7 | 21 | -0.17 | 0
COc1ccc(CN(Cc2cc3cc(C)ccc3[nH]c2=O)C(c2nnnn2C(C)(C)C)C(C)C)cc1 (configuration not stated) | 6 | 44 | . | .
CC(=O)c1cccc(Nc2nc(-c3ccccc3)cs2)c1 | 5 | -5 | 1.4 | 0
Cn1ccnc1Sc1nc2ccccc2nc1NS(=O)(=O)c1ccccc1 | 52* | 50 | 2.4 | 0
CCC1C/C(=C\c2cccnc2)C(=O)/C(=C/c2cccnc2)C1 (configuration not stated) | 4 | -44 | -3.5 | 25*
O=C(Cc1ccccc1F)N1CCC(n2cnc3cccnc32)CC1 | . | -1 | . | .
CCc1ccc(C2c3[nH]c4ccccc4c3CCN2C(=O)CN2CCN(CC)CC2)cc1 (configuration not stated) | 8 | -37 | 2.1 | 0
O=C(/C=C/c1ccccc1Cl)c1ccc(O)cc1 | 17 | 2 | -1.1 | .
SMILES | EP2 antag | EP2 mod | Dynein cargo inh | Hsp70 act
COCC(=O)N1c2ccccc2CC[C@@H]1C(=O)OC | . | -37 | . | .
Cc1cc(C)n2nc(CC(=O)N3C4CCC3CC(c3ccc(F)cc3)C4)nc2n1 (configuration not stated) | . | -8 | . | .
CCSc1cnn(-c2ccccc2)c(=O)c1SCC | 136* | 3 | -0.43 | 0
CNC(=S)N(Cc1ccc(OC)cc1)Cc1cc2cc3c(cc2[nH]c1=O)OCO3 | 19 | -23 | . | .
CCOC(=O)c1cc(C)sc1NC(=O)c1ccccc1Cl | 9 | 71* | . | .
O=C1C2C(c3ccccc3)CC=CC2[C@H](c2ccc(C(F)(F)F)cc2)N1Cc1ccccc1 (some centres not stated) | 9 | 12 | -1.2 | .
CCC(C)N=Cc1c(Nc2ccccc2)nc2c(C)cccn2c1=O (configuration not stated) | 0 | 66* | 0.17 | .
Cn1c(=O)oc2cc(S(=O)(=O)Nc3cccc(N4CCCC4=O)c3)ccc21 | 6 | -389 | . | .
CCOc1ccc2c(c1)sc(N)[n+]2Cc1cc(C)cc2cccnc12 | 5 | 46 | -0.51 | 0
Cc1ccc(/C=C2\CCOC2=O)cc1 | 11 | -8 | 0.97 | .
C(=N\N1CCN(C2c3ccccc3-c3ccccc32)CC1)/c1ccncc1 | 9 | 61* | 2.1 | 0
O=C(O)CSc1nc(-c2ccccc2)nc2ccc(F)cc12 | 12 | 89* | . | .
CC(C)n1c(=O)oc2cc(S(=O)(=O)NCC(c3ccc(F)cc3)N(C)C)ccc21 (configuration not stated) | 7 | -34 | . | .
Cc1c(C(=O)NCCc2nc(-c3ccccc3)no2)[nH]c2c(Cl)cccc12 | 7 | -105 | . | .
NC(N)=NC(N)=Nc1c(F)c(F)c(F)c(F)c1F | 64* | -122 | . | .
COc1ccc2c(-c3ccccc3)cc(SC(C)C(N)=O)nc2c1 (configuration not stated) | 12 | 62* | 0.87 | 0
COc1ccc(C(=O)/C=C/c2cccs2)c(OC(=O)N2CCOCC2)c1 | 11 | 5 | -2.4 | 0
CCOc1ccccc1C1Nc2ccccc2-c2cc(C)nn21 (configuration not stated) | 13 | 62* | . | .
CCC1c2ccc(C)n2CCN1Cc1ccccc1OCCCN(C)C (configuration not stated) | 4 | 5 | . | .
Clc1cccc(Cl)c1CSc1cc2c(nn1)-c1ccccc1CC2 | 7 | 17 | 0.47 | 0
CCC(=O)Nc1ccc(NC(=O)C2CCCCC2)nc1 | 9 | -1 | . | .
CN(C)c1ccc(/C=C2/NC(=O)NC2=O)cc1 | 16 | 1 | 0.069 | 1
O=S1(=O)c2ccccc2N=NN1Cc1ccc(Cl)c(Cl)c1 | 45* | -36 | -0.18 | 0
C=CCn1c(SCC(=O)OC)nc2c1c(=O)[nH]c(=O)n2C | 10 | 7 | . | .
CCN1CC=C2C(C#N)=C(N)C(C#N)(C#N)C(c3ccc(F)c(F)c3)C2C1 (configuration not stated) | 14 | -4 | . | .
